Source: PubChem
MT1-MMP act inh – MT1-MMP (human) activation inhibition; P50281; HT1080 RFP-PRO-GFP cells, GFP/RFP ratio fluorescence, overnight; percent of plate control window, DMSO zero; GFP/RFP ratio change, % at 20 µM; hit rate 0.061% among 360,000; AID 651647;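 active = GFP/RFP ratio change of at least 30% with cell ATP level not reduced by more than half and red fluorescence within 50% of control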
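Material: RFP-PRO-GFP reporter HT1080 cells. Dosing: single-point 20 µM compound, 1% DMSO. Controls: DMSO and RFP-L50D-GFP cell wells. Timing: cells overnight before dosing, compound overnight, 37 °C, 5% CO2. Measure: GFP/RFP fluorescence ratio.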
GSK3B inh – inhibitors of human GSK3beta kinase; P49841; GST-GSK3beta kinase, ADP-Glo luminescence, 60 min; hits give low values; activity score (negative = inhibition), % at 10 µM; hit rate 0.038% among 300,000; AID 2097;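 active = more than half of replicate wells score below -50%, meaning over 50% inhibition versus plate controls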;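 note: 0% = median DMSO wells and -100% = median GW8510 positive control wells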
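Assay system: GST-tagged human GSK3beta kinase, cell-free; Input: 1.6 ng GSK3beta; Medium: Tris/MgCl2 kinase buffer; Timing: 60 min enzyme reaction, room temperature; Signal: ADP-Glo luminescence quantifying ADP generated by kinase; Evaluation: score relative to plate controls; Benchmarks: DMSO neutral wells and GW8510 at 20 µM as positive.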
GSK3 alpha inh – inhibitors of human GSK-3 alpha kinase; AID 2650; ADP-Glo luminescence, 60 min; inhibition, % at 10 µM; hit rate 0.1% among 320,000;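 active = more than half of replicates show inhibition above 20%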;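 note: GST-tagged GSK-3 alpha with peptide substrate and 25 µM ATP; 0% = DMSO neutral wells and 100% = GW8510 positive control wells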
Pemphigus Ab inh – human desmoglein-3 autoantibody binding inhibition; DSG3-coupled beads, scFv-anti-DSG3-GFP binding, flow cytometry; hits give low values; binding (percent of control), % at 10 µM; hit rate 0.48% among 310,000; AID 588358;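 active = binding more than 3 SD below its plate's average and above zero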;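 note: hits lower antibody fragment binding to DSG3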
STK33 kinase inh – human STK33 kinase inhibition | purified STK33, MBP phosphorylation, ADP-Glo luminescence | inhibition, % at 10 µM | hit rate 0.073% among 320,000;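 active = inhibition at or above 25%, using the most active replicate where run in duplicate; inactive = inhibition below 25%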
Target sequence (Q9BYT3 whole entry, looked up): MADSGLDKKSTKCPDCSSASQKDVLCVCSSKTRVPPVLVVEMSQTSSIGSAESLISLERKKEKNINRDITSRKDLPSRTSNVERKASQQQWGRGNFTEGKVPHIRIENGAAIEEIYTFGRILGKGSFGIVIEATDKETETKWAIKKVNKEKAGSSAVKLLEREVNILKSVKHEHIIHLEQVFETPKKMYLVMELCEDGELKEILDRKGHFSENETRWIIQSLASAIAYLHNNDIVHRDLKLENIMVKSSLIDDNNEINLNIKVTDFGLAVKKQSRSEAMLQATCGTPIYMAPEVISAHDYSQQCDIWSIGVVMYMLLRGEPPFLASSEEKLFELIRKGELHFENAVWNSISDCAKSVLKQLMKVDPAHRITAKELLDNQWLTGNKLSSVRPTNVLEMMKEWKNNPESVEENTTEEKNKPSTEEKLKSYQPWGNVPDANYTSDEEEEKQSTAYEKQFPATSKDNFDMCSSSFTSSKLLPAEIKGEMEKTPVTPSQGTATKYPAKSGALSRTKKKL
Starred values were filed as active, the others as inactive; . = no result shown. The list is not random: actives were taken first. Their share in the collection is about 0.63%.

SMILES	MT1-MMP act inh	GSK3B inh	GSK3 alpha inh	Pemphigus Ab inh	STK33 kinase inh
CS(=O)(=O)Nc1ccccc1C(=O)Nc1cc(Cl)cc(Cl)c1	-7.0	-4.0	-3.9	98.9	-2.3
N#C/C(=N\Nc1c(Cl)cccc1Cl)C(=O)NN	2.0	-24.3	74.9*	.	14.1
COc1ccccc1N=c1oc2cc(O)ccc2cc1C(N)=O	-25.0	2.1	61.0*	100.7	36.8*
CN(C)c1nc2sc3c(c2c(=O)n1C)CC(C)(C)OC3	8.8	6.2	1.6	97.9	37.5*
COc1ccc(C(=O)Nc2ccc(N3CCCC3)cc2)cc1	1.7	1.8	-2.7	147.4	-1.5
CC(=O)C[C@H]1SC[C@@H](C(C)C)N1S(=O)(=O)c1ccc(C)cc1	3.1	.	.	.	.
CCOC(=O)C1Nc2ccccc2C2C(O)C(O)CC12 (stereo unspecified)	46.3*	0.0	4.2	93.4	-2.4
Cc1ccc(CN2CCN(/N=C/C(Br)=C\c3ccccc3)CC2)cc1	0.4	-1.2	2.1	82.8*	-0.9
COc1ccccc1-c1nnc(SCC(=O)Nc2ccc(Cl)cc2Cl)o1	-2.5	0.2	-0.8	88.7	0.1
O=C(CCc1ccccc1Cl)NC1CCCN(c2ccc(C(F)(F)F)cn2)C1 (stereo unspecified)	0.5	-0.9	-2.1	82.3*	-1.1
COc1ccc(S(=O)(=O)N2CCCCC2c2cc(C(=O)NCc3ccccc3)no2)cc1 (stereo unspecified)	-2.8	.	.	.	.
Cc1cn(C2OC(CC(=O)Oc3ccccc3)C(O)C2O)c(=O)[nH]c1=O (stereo unspecified)	2.0	-24.5	51.7*	110.1	0.0
COC(=O)[C@]12CCCCC=C1N(Cc1ccc(Cl)cc1Cl)C(=O)[C@H](CC(=O)N1CCSCC1)C2	-10.3	.	.	.	.
CC(C)n1cnc2c(Nc3cccc(Cl)c3)nc(NCCCO)nc21	-11.2	-5.9	1.8	.	66.0*
CCN(CC)CC(=O)Nc1cccc2c1C(=O)c1ccccc1C2=O	-2.3	-0.6	12.5	103.8	20.0
Cc1cc2c(cc1C)-n1nnnc1C(N1CCN(c3ccccn3)CC1)C(c1ccc3c(c1)OCO3)=N2 (stereo unspecified)	-4.0	.	.	.	.
N=c1oc2ccc3ccccc3c2cc1C(N)=S	-2.5	2.6	8.8	80.5*	0.6
O=C1N/C(=N/S(=O)(=O)Cc2ccccc2)S/C1=C/c1ccc2c(c1)OCO2	-0.9	-3.3	71.1*	90.9	14.6
COc1ccc(C2=Nc3ccccc3N(C(=O)c3ccc4ncccc4c3)C2C(=O)NC2CCCC2)cc1 (stereo unspecified)	-4.2	.	.	.	.
CCN(CC)C(=O)C1=C(C)N(Cc2ccc(F)cc2)C(=O)C(CC(=O)NCC2CCCCC2)C1 (stereo unspecified)	2.0	.	.	.	.
c1cc(CNCCCN2CCOCC2)ccn1	-2.1	0.3	-0.8	108.5	-3.0
Cc1cc(N2CCOCC2)nc2ccc(NC(=S)N3CCN(c4ccccc4)CC3)cc12	.	6.2	1.0	1.0*	0.9
Cc1cccnc1C(NC(=O)C1CCN(Cc2ccc3ccccc3n2)CC1)c1ccc(Cl)cc1 (stereo unspecified)	1.2	.	.	.	.
CC1(C)Oc2ccc3ccc(=O)oc3c2-c2cn[nH]c21	0.2	-0.6	68.5*	96.5	22.2
COc1ccc(N(CC(=O)Nc2ccc(F)c(Cl)c2)S(=O)(=O)c2c(C)noc2C)cc1	5.3	-1.8	-0.3	6.0*	-0.7
SMILES	MT1-MMP act inh	GSK3B inh	GSK3 alpha inh	Pemphigus Ab inh	STK33 kinase inh
CN(C)/C=C/C(=O)c1ccc2noc(-c3cccc(F)c3)c2c1	.	3.6	2.8	99.5	35.2*
Cc1ccc(N=Nc2c(N)n(-c3ccccc3)[nH]c2=O)cc1	0.5	-2.5	-1.6	-0.7*	-0.5
CCCCNC(=O)c1nc(-c2cccnc2OC)oc1-c1ccc(Cl)cc1	-0.8	.	.	.	.
CN1CCN(CC(=O)NN(Cc2ccccc2)c2ccccc2)CC1	1.7	4.3	-1.9	76.6*	-1.0
O=C(/C=C/c1ccc(Br)o1)OCc1nc2ccsc2c(=O)[nH]1	-1.9	0.9	0.8	49.6*	-0.3
Cc1cc(-c2ccc(N=Nc3c(S(=O)(=O)O)cc4cc(S(=O)(=O)O)cc(N)c4c3O)c(C)c2)ccc1N=Nc1c(S(=O)(=O)O)cc2cc(S(=O)(=O)O)cc(N)c2c1O	.	.	31.7	.	66.0*
CCOC(=O)C1=CCC(c2ccccc2Cl)N(S(=O)(=O)c2ccc(C)cc2)C1 (stereo unspecified)	-4.6	.	.	.	.
CCOC(=O)c1nnn(-c2nonc2N)c1-c1ccc(OCC)cc1	15.7	-35.5	50.4*	108.2	-0.5
CC(C)=C1SC(N2CCN(c3ccc(C)cc3)CC2)=NC1=O	0.4	-1.7	-4.5	104.3	-0.3
COC(=O)[C@@]12C[C@@H](CC(=O)NCc3cccc(C(F)(F)F)c3)C(=O)N(CCc3ccc(OC)c(OC)c3)C1=CCC(C)(C)C2	-1.2	.	.	.	.
CS(=O)(=O)Nc1ccc(-c2cc(/C=C3\SC(N)=NC3=O)c[nH]c2=O)cc1	-0.1	-1.6	36.9	100.6	38.7*
O=C(CN1C(=O)CCC1=O)Nc1cccc2c1C(=O)NC2=O	1.5	-80.3*	97.7*	96.4	-1.3
O=C(NC1CCCCC1)C1c2ccccc2OCC(=O)N1CCc1c[nH]c2ccccc12 (stereo unspecified)	-0.9	.	.	.	.
COc1ccc(N2CCN(S(=O)(=O)c3ccc(C(=O)NC4CCCC4)cc3)CC2)cc1	0.7	-0.5	.	75.0*	.
O=C(CSc1nccc(-c2ccc(Br)cc2)n1)NCCc1ccccc1	1.1	1.9	-0.9	69.0*	-2.2
CCOC(=O)c1sc2nc3c(SCCC#N)cc(C(=O)c4cc(F)ccc4O)cn3c(=O)c2c1C	3.6	1.6	-1.3	101.7	-3.2
COc1ccc(N=Nc2nc(-c3ccccc3)c(-c3ccccc3)[nH]2)cc1	-9.0	1.4	.	103.4	.
CC1Sc2ccc(C(=O)N(CCc3ccccc3)Cc3ccccc3)cc2NC1=O (stereo unspecified)	-5.0	.	.	103.7	.
Cc1n[nH]c(=S)n(NC(=O)CC(=O)Nn2c(=S)[nH]nc(C)c2=O)c1=O	-0.5	-2.3	0.2	101.3	-3.0
CC(C)=C1SC(N2CCN(c3cccc(C(F)(F)F)c3)CC2)=NC1=O	2.2	4.7	-0.3	41.7*	-0.7
Cn1ncc2cc3c(Nc4ccc(Cl)cc4)cccc3nc21	-11.3	.	.	.	.
O=C(CCN1C(=O)/C(=C/c2cccc(Br)c2)SC1=S)Nc1cccnc1	0.8	-0.9	-0.4	83.5	-0.2
O=C(O)COc1ccc2occ(C(=O)c3ccccc3)c2c1	-1.9	1.7	82.8*	103.5	0.8
O=S(=O)(O)c1cc(O)c2c(O)c(N=Nc3cc(Cl)ccc3O)c(S(=O)(=O)O)cc2c1	77.4*	-1.4	8.6	87.1	5.4
CC(C)c1ccc(S(=O)(=O)/N=C2\C=C(NS(=O)(=O)c3ccccc3)C(=O)c3ccccc32)cc1	1.9	0.5	1.3	91.6	2.5
COC(=O)[C@]12CCCCC=C1N(Cc1ccc3c(c1)OCO3)C(=O)[C@H](CC(=O)N1CCSCC1)C2	-7.7	.	.	.	.
CCOC(=O)CSc1nc(-c2ccccc2)nc2ccc(C)cc12	1.2	-2.4	-2.1	76.5*	-0.7
COc1cccc(-c2cccc(-c3nc(C(=O)NCCCN4CCOCC4)cc4c3[C@H](CCO)N(S(=O)C(C)(C)C)C4)c2)c1 (stereo partly specified)	3.5	.	.	.	.
COc1ccc(C(=O)Nc2cc(C)c3c(=O)oc4ccccc4c3n2)cc1	3.2	0.8	-4.7	-3.5*	-1.5
